Bioassay records from PubChem BioAssay.
Rows were chosen to be rich in hits. Some 1.2% of all compounds tested hit in one or more screens of this group.
core dimer inh – HCV core protein dimerization inhibition | TR-FRET GST/Flag-core106 dimerization, 1536-well | inhibition, % at 5 µM | 300,000 tested, 0.33% active | AID 1899;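 active = inhibition above the mean of all tested compounds plus 3 SD, set per screening campaign, cut at about 45% in these data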
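test system = GST/Flag-tagged HCV core106 proteins | probe or stimulus = Eu donor and XL665 acceptor anti-tag antibodies | times = compound-protein-antibody incubation 4 h at 22.5 °C | signal = TR-FRET, excitation 340 nm, emission 617 and 671 nm | measure = percent inhibition of core106 dimerization signal | controls = wells lacking GST-core106 and wells with excess unlabelled core106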
NPR1 activator – GC-A (human) enzyme activation. P16066. HEK293 GC-A cells, cGMP TR-FRET, EC30 ANP; 0% at EC30 ANP, 100% saturating ANP. activation, % at 10 µM. 370,000 tested, 0.14% active. AID 1671463; in the data active = activation above about 40%
ARFGAP1 inhibitor – rat ARFGAP1 inhibition; Q62848; 360,000 tested, 0.26% active; Arfgap1-stimulated ARF1 GTP hydrolysis, GDP FP detection; inhibition, % at 16.5 µM;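 active = inhibition above a per-plate limit, mean inhibition of low control wells plus 3 SD, cut at about 25% in these data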
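System: truncated rat Arfgap1 GAP domain / Benchmarks: high control wells lacking Arfgap1, low control full reaction with DMSO / Times: compound-enzyme preincubation 20 min, reaction 120 min, detection 60 min, 25 °C / Repeats: one replicate per compound / Also added: human ARF1(Δ1-17)-GTP substrate / Measured by: Tracer-displacement fluorescence polarization with EDTA stop, 620/688 nm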
Fh CTSL1 inh – counter-screen for PFM18AAP inhibitors: inhibitors of F. hepatica cathepsin L1; recombinant F. hepatica cathepsin L1, Z-Leu-Arg-MCA fluorescence; inhibition, % at 5.96 µM; 300,000 tested, 0.49% active; AID 1906;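 active = inhibition above the mean of all tested compounds plus 3 SD, set per screening campaign, cut at about 17% in these data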
ASAP1 inh – ASAP1 ArfGAP inhibition. Q9ULH1. ASAP1-stimulated ARF1 GTP hydrolysis, GDP FP detection. inhibition, % at 16.5 µM. 360,000 tested, 0.19% active; in the data active = inhibition above about 25%
NPR2 activator – GC-B (human) receptor activation; HEK293-GC-B cells, CNP EC30, cGMP TR-FRET; 0% at EC30 CNP, 100% saturating CNP; 370,000 tested, 0.11% active; P20594; AID 1920062; activation, % at 10 µM;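 active = activation at 10 µM reaching about 35% in either raw or pattern-adjusted values, limit read from the data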
Target sequence (P20594 whole entry, looked up): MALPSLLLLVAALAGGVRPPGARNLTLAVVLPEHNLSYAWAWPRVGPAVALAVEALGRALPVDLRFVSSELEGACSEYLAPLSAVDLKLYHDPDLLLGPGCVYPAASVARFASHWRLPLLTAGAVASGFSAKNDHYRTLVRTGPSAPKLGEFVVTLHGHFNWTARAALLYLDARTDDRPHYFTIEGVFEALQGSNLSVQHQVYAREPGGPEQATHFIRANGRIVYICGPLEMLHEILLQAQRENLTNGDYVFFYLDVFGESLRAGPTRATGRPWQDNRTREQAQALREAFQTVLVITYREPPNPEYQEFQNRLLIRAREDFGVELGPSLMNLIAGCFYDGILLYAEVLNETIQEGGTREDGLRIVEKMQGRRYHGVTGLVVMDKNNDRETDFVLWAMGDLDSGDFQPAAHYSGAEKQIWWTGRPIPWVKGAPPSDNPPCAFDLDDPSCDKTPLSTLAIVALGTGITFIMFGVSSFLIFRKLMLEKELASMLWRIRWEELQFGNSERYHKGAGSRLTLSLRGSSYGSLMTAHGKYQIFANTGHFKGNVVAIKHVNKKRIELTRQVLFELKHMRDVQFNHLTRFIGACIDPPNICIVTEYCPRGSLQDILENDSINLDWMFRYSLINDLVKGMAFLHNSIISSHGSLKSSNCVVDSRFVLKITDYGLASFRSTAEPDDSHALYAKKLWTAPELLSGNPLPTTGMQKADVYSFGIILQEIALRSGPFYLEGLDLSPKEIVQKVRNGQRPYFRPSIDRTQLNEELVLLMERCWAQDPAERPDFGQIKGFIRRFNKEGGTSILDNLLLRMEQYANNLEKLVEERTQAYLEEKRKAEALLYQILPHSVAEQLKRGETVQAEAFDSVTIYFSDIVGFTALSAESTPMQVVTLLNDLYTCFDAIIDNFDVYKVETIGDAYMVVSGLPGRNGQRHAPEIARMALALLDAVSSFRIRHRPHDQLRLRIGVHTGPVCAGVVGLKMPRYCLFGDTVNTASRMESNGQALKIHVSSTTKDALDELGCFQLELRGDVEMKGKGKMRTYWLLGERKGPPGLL
Of the large screens only hits and unclear results are named; the others gave an inactive call.

COc1ccc(NC(=O)Cn2ncc(Cl)c(Cl)c2=O)cc1S(=O)(=O)N1CCOCC1	core dimer inh 50.0
CCOC(=O)c1c2c(n(C)c1C)C(=O)C(=O)c1ccc(Br)cc1-2	Fh CTSL1 inh 66.3
N#Cc1ccc(NC(=O)COC(=O)CNC(=O)C2CCCCC2)cc1	Fh CTSL1 inh 31
NC(=O)c1c(NC(=O)c2cccc(N3C(=O)CCC3=O)c2)sc2c1CCCCC2	none
CC(Oc1ccc2c(-c3ccccc3)cc(=O)oc2c1)C(=O)N1CCC[C@@H]1C(N)=O (stereo not given in full)	Fh CTSL1 inh 42.4
CC(=O)c1cccc(NC(=S)NC(=O)c2cncc(Br)c2)c1	none
CCCOc1ccc(Cc2nn3c(=O)/c(=C/c4ccco4)sc3nc2=O)cc1	none
O=C(NCCc1c[nH]c2ccccc12)c1ccc2nc[nH]c2c1	none
COC(=O)/C=c1/s/c(=C(\C#N)C(=O)NCc2ccco2)n(-c2ccccc2)c1=O	none
COC(=O)CCCC1=CC2=CC(=O)C(C)(OC(=O)c3cccs3)C(=O)C2=CN1Cc1ccccc1 (stereo not given)	none
Cc1ccc(NC(=O)Cn2nnc(C(=O)Nc3ccc(F)c(Cl)c3)c2N)cc1	none
COC(=O)c1ccc(C(c2c(C)[nH][nH]c2=O)c2c(C)[nH][nH]c2=O)cc1	none
C#CC(=O)N(c1cc(OC)ccc1OC)C(C(=O)NC1CCCC1)c1cccs1 (stereo not given)	Fh CTSL1 inh 34.2 (no result: NPR1 activator, ARFGAP1 inhibitor, ASAP1 inh, NPR2 activator)
CN(CC1CCOCC1)C(=O)CC1C(=O)NCCN1Cc1cccc(F)c1 (stereo not given)	none
O=[N+]([O-])c1cc(Cl)ccc1-c1nc(-c2ccccc2)no1	none
COc1ccc(CCN2CC(O)=C(c3nc4ccccc4c(=O)[nH]3)C2=N)cc1OC	NPR1 activator 70
CN1C(=O)c2c(sc3c2CCCC3)NC1c1ccccc1O (stereo not given)	core dimer inh 55.2 (no result: NPR1 activator, ARFGAP1 inhibitor, ASAP1 inh, NPR2 activator)
CC(C)(C)CN1CCC(Oc2cccc(C(=O)N3CCNC(=O)C3(C)C)c2)CC1	Fh CTSL1 inh 18.5
CCCCNC(=O)[C@H]1C[C@H]1[C@@H](O)[C@H](CO)NC(=O)[C@H](CC(C)C)NC(=O)OC(C)(C)C	Fh CTSL1 inh 44 (no result: NPR1 activator, ARFGAP1 inhibitor, ASAP1 inh, NPR2 activator)
CCCCn1[nH]c(-c2ccccc2)cc1=O	none
S=C(c1ccc(-c2cc(Cl)ccc2Cl)o1)N1CCOCC1	NPR2 activator 43
O=C(NCc1ccco1)C(Cc1ccccc1)N1C(=O)c2ccccc2C1=O (stereo not given)	none
Cc1cc(C)c2c(c1)OC(=O)CC2c1ccc2c(c1)OCO2 (stereo not given)	none (no result: core dimer inh, Fh CTSL1 inh)
O=C(COC(=O)c1ccc([N+](=O)[O-])s1)Nc1ccc(F)cc1	none (no result: core dimer inh, Fh CTSL1 inh)
N#Cc1nc(NCC(F)F)nc(Nc2cc(F)cc(F)c2)n1	NPR1 activator 44.5, NPR2 activator 39.5 (no result: core dimer inh, Fh CTSL1 inh)
COc1ccccc1-c1cc(C(F)(F)F)nc(S(=O)(=O)CCCC(=O)Nc2cccnc2Cl)n1	NPR1 activator 72.5 (no result: core dimer inh, Fh CTSL1 inh)
Cc1cc[n+](C2=C([O-])c3ccccc3C(=O)/C2=N\S(=O)(=O)c2cccs2)cc1C	Fh CTSL1 inh 26.5
CCCc1nn(C)c2c(=O)[nH]c(-c3cc(S(=O)(=O)Nc4ccc(NC(C)=O)cc4)ccc3OCC)nc12	NPR1 activator 41, NPR2 activator 55
CCOC(=O)c1sc(N(Cc2ccccc2)C(=O)COC(=O)c2ccccc2O)nc1C	none
O=C(N/N=C/c1ccco1)c1cccc(N2Cc3ccccc3C2)c1	core dimer inh 63.2
CSCCC(NC(=O)OCc1ccccc1)C(=O)O (stereo not given)	none
Cn1cccc1/C=C1\SC(=S)N(NC(=O)c2ccccc2O)C1=O	none
CCCCC(=O)NC(=S)NNS(=O)(=O)c1ccccc1	none (no result: NPR1 activator, ARFGAP1 inhibitor, ASAP1 inh, NPR2 activator)
CC(C)c1ccc(NC(=O)COC(=O)C2CCCCC2)cc1	none (no result: core dimer inh, Fh CTSL1 inh)
CCOC(=O)CN(C#N)c1nc(C)cc(C)n1	Fh CTSL1 inh 19.5
O=C(/C=C/c1ccccc1Cl)NC1CCS(=O)(=O)C1 (stereo not given)	Fh CTSL1 inh 41.8
CCOC(=O)CN1CCC(c2cc(-c3ccc(Cl)cc3)n[nH]2)CC1	NPR1 activator 62.0
O=S(=O)(Nc1cc(Sc2ncn[nH]2)c(O)c2ccccc12)c1ccccc1	ASAP1 inh 24.8 (no result: core dimer inh, Fh CTSL1 inh)
COc1ccccc1-c1cc(C(F)(F)F)nc(S(=O)(=O)CCCC(=O)NCc2ccc(F)cc2)n1	NPR1 activator 74.5
CC(=O)c1c(C)n(-c2cccc(Cl)c2)c2ccc(O)cc12	NPR1 activator 65.8
CCC(NC(=O)Cc1cccs1)c1ccccc1 (stereo not given)	NPR2 activator 68.3
CCN(CC)C(=O)CC(c1ccccc1)c1ccco1 (stereo not given)	Fh CTSL1 inh 35.5
COc1ccc(CCN2CC(C(=O)N(C)Cc3ccccc3OC)CCC2=O)cc1 (stereo not given)	none
S=c1[nH]c2ccccc2n2cccc12	core dimer inh 55.4
Cc1occc1C(=O)NNC(=S)NCc1ccc(Cl)cc1	none
COc1ccc2cc(C(=O)Nc3ccc(O)cc3)sc(=O)c2c1OC	none
COc1ccccc1CNC(=O)C(CC(C)C)NC(=O)C1CCC(C)CC1 (stereo not given)	none
COc1ccc(Cl)c2sc(N(CCN(C)C)C(=O)CCS(=O)(=O)c3ccc(C)cc3)nc12	none
O=C(/C=C/c1ccco1)NC(=S)Nc1cccc(-c2nc3ccccc3s2)c1	core dimer inh 51.9
COc1cc(CNc2ccc(N3CCCC3)cc2)ccc1OCc1ccccc1F	none (no result: NPR1 activator, ARFGAP1 inhibitor, ASAP1 inh, NPR2 activator)
CCOC(=O)C1(Cc2ccccc2)CCN(Cc2ccc(C(F)(F)F)cc2)CC1	none (no result: core dimer inh, ARFGAP1 inhibitor, Fh CTSL1 inh, ASAP1 inh)
C=CCN(CC=C)Cc1c(C)[nH]c2c(C)c(C)ccc2c1=O	none
CCCCCCNc1c(C(=O)OCC)c(=O)[nH]c2ccccc12	none
CCOC(=O)c1ccc(NC(=O)CSc2nc(C)cc(=O)[nH]2)cc1	core dimer inh 63.4 (no result: NPR1 activator, ARFGAP1 inhibitor, ASAP1 inh, NPR2 activator)
CCOC(=O)C1=C(c2ccccc2)OC(N)=C(C#N)C1c1ccc(Br)s1 (stereo not given)	none
O=c1[nH]ncn1-c1ccccc1	none
Cc1ccc(C(=O)C2=C(O)C(=O)N(Cc3ccco3)C2c2cccc(Br)c2)o1 (stereo not given)	Fh CTSL1 inh 18.1
O=C(COC(=O)c1ccc([N+](=O)[O-])s1)Nc1cccc(S(=O)(=O)NC2=NCCCCC2)c1	Fh CTSL1 inh 70.1
CC(C)(C)c1ccc(/C([O-])=C(/C(=S)NCc2ccco2)[n+]2ccccc2)cc1	core dimer inh 53 (no result: NPR1 activator, ARFGAP1 inhibitor, ASAP1 inh, NPR2 activator)
CC(=O)c1sc(NC(=O)CCS(=O)(=O)c2ccccc2)nc1C	none
Cc1ccc(N2CCN(C(=O)CN3C(=O)c4ccccc4C3=O)CC2)cc1	Fh CTSL1 inh 20.6
